Data on eight compounds can be found in ChEMBL document CHEMBL1125754, “Synthesis and antiviral activity of 9-alkoxypurines. 2. 9-(2,3-Dihydroxypropoxy)-, 9-(3,4-dihydroxybutoxy)-, and 9-(1,4-dihydroxybut-2-oxy)purines” (J Med Chem, 1991).

pIC50: −log10 of the molar value.

Assay [1] relates to Human alphaherpesvirus 3. Briefly: Compound was tested for its antiviral activity against VZV (Ellen) using plaque reduction assay. Type of assay: functional, organism-based. Put shortly:
(§1)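 MRC-5 cell monolayers were infected with about 50 PFU of virus. Compounds were present at various concentrations for the whole incubation; stocks were 10 mg/mL in Me2SO, diluted in culture medium. IC50 is the concentration that cut plaque count to 50% of untreated controls.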
For orientation: Plaques are areas of infected cells; plaque reduction assays count them against a control.

Assay [2] deals with Human alphaherpesvirus 2. Kind of assay: Compound was tested for its antiviral activity against HSV-2 (MS) using plaque reduction assay. It counts as functional, organism-based. Put shortly: as §1
The next assay relates to Human alphaherpesvirus 1. Kind of assay: Compound was tested for its antiviral activity against HSV-1 (SC16) using plaque reduction assay. Type of assay: functional, organism-based. Put shortly:
as §1

In assay [3] the test system is Human alphaherpesvirus 3. Kind of assay: Compound was tested for its antiviral activity against VZV(Ellen) using plaque reduction assay.
Assay [4] has as its system Human alphaherpesvirus 2. Kind of assay: Compound was tested for its antiviral activity against HSV-2(MS) using plaque reduction assay. Type of assay: functional, organism-based. Put shortly: as §1

One may read the pIC50 as the negative decadic logarithm of the IC50, by convention in mol/L. A higher pIC50 goes with a small IC50. As for `Nc1nc(O)c2ncn(OC[C@@H](O)CO)c2n1`, the results for the pIC50 in the assay with Human alphaherpesvirus 3 [1], in the assay on Human alphaherpesvirus 2 [2] and in the assay with Human alphaherpesvirus 1 were 4.21, 6.34 and 5.57, respectively.
In the same order, the values of `Nc1nc(O)c2ncn(OCC(O)CO)c2n1` (centres undefined) are 3.81, 5.55 and 5.10.
In the same order, the values of `Nc1nc(O)c2ncn(OCCC(O)CO)c2n1` (centres undefined) are less than 3.41, less than 3.41 and less than 3.41.
Regarding `Nc1nc2c(ncn2COCCO)c(=O)[nH]1` [ACYCLOVIR], the pIC50 in the assay on Human alphaherpesvirus 3 [3] is 4.82; in the assay on Human alphaherpesvirus 2 [4], 5.92; with Human alphaherpesvirus 1 it was 5.32.
`Nc1nc(O)c2ncn(O[C@@H](CO)CCO)c2n1`: the pIC50 is less than 3.41 with Human alphaherpesvirus 3 [1], less than 3.41 with Human alphaherpesvirus 2 [2] and 3.41 in the assay on Human alphaherpesvirus 1.
As to `Nc1nc(O)c2ncn(O[C@H](CO)CCO)c2n1`, the pIC50 was 5.08 with Human alphaherpesvirus 3 [1], less than 3.41 in the assay with Human alphaherpesvirus 2 [2] and 4.44 in the assay on Human alphaherpesvirus 1.
The corresponding values for `Nc1nc(O)c2ncn(OC[C@H](O)CO)c2n1` are less than 3.38, less than 3.38 and less than 3.38.
The corresponding values for `Nc1nc(O)c2ncn(OC(CO)CCO)c2n1` (centres undefined) are 4.52, less than 3.41 and 4.37.
